Consider one compound from ChEMBL document CHEMBL4396917, “Synthesis and biological evaluation of novel benzylidene-succinimide derivatives as noncytotoxic antiangiogenic inhibitors with anticolorectal cancer activity in vivo” (Eur J Med Chem, 2019).

The inhibition is how much of the control response was suppressed. In general, IC50 refers to the point on the concentration scale where inhibition reaches its midpoint.

Series [1] is described as follows: Induction of apoptosis in human HT-29 cells assessed as viable cells at 5 uM after 48 hrs by Annexin V-FITC/propidium iodide staining based flow cytometric analysis (reference value: 81.1%). The conditions noted are these: read-out: Activity. Type of series: cell-based. Background: In flow cytometry, cells or beads pass a laser one at a time.
The target in series [2] is RAC-alpha serine/threonine-protein kinase (Homo sapiens) (UniProt P31749). Kind of series: Inhibition of AKT1 (unknown origin) at 10 uM using myelin basic protein as substrate in presence of [gamma-33P]-ATP by scintillation counting analysis relative to control. The essentials: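 Radiometric kinase assay: kinase (5–10 mU) in 25 mM Tris pH 7.5, 0.02 mM EGTA, 0.66 mg/mL myelin basic protein, magnesium acetate and [γ-33P]ATP. The reaction was started with Mg-ATP, run 40 min at room temperature and stopped with 3% phosphoric acid. Samples were spotted on P30 filters, washed with 75 mM phosphoric acid and methanol, then scintillation counted. Tested at 10 μM; mean of three independent experiments.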
RAC-alpha serine/threonine-protein kinase (Homo sapiens), sequence (P31749 whole entry): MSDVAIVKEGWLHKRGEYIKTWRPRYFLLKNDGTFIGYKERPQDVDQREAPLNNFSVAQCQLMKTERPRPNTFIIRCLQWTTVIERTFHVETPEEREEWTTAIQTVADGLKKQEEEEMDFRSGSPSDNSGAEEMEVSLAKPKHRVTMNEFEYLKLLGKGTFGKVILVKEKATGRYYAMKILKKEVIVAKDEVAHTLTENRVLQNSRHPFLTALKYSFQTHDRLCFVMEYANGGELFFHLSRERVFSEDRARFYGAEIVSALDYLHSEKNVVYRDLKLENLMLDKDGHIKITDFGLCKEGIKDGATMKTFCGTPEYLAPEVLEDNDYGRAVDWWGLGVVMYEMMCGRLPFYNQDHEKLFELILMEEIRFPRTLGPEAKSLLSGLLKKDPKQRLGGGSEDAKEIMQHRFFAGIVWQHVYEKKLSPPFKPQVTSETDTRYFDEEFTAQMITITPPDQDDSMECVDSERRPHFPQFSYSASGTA

The test system of series [3] is HUVEC. Kind of series: Antiinvasive activity in HUVEC assessed as inhibition of VEGF-induced cell invasion at 10 uM after 6 hrs by crystal violet staining based transwell assay relative to control. The conditions noted are these: Homo sapiens. Type of series: functional. The gist of the method:
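Transwell: 1×10⁴ HUVECs in serum-free M200 in top chamber with vehicle or compound; bottom chamber M200 with 10% FBS; 6 h at 37°C; cells on membrane underside fixed in 4% paraformaldehyde, stained 0.1% crystal violet, imaged and counted.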

The target in series [4] is Vascular endothelial growth factor receptor 2 (Homo sapiens) (UniProt P35968). Kind of series: Inhibition of VEGFR2 in VEGF-stimulated HUVEC assessed as suppression of VEGFR2 phosphorylation at Tyr1175 residue pre-incubated for 2 hrs followed by VEGF stimulation for 15 mins by Western blot analysis. Format: cell-based. The gist of the method: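 HUVECs serum-starved overnight, pretreated 2 h with 1, 2.5, 5 or 10 μM compound, then stimulated 15 min with 50 ng/mL VEGF165. Lysed in Tris/EDTA/Triton/deoxycholate/SDS buffer with phosphatase and protease inhibitors. Protein equalized by Bradford, about 20 μg resolved on gradient SDS-PAGE. Blots probed for phospho and total VEGFR2 (Tyr1175), ERK1/2 (Thr202/Tyr204) and AKT (Ser473) against actin, with HRP/ECL detection.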
Vascular endothelial growth factor receptor 2 (Homo sapiens), sequence (P35968 whole entry): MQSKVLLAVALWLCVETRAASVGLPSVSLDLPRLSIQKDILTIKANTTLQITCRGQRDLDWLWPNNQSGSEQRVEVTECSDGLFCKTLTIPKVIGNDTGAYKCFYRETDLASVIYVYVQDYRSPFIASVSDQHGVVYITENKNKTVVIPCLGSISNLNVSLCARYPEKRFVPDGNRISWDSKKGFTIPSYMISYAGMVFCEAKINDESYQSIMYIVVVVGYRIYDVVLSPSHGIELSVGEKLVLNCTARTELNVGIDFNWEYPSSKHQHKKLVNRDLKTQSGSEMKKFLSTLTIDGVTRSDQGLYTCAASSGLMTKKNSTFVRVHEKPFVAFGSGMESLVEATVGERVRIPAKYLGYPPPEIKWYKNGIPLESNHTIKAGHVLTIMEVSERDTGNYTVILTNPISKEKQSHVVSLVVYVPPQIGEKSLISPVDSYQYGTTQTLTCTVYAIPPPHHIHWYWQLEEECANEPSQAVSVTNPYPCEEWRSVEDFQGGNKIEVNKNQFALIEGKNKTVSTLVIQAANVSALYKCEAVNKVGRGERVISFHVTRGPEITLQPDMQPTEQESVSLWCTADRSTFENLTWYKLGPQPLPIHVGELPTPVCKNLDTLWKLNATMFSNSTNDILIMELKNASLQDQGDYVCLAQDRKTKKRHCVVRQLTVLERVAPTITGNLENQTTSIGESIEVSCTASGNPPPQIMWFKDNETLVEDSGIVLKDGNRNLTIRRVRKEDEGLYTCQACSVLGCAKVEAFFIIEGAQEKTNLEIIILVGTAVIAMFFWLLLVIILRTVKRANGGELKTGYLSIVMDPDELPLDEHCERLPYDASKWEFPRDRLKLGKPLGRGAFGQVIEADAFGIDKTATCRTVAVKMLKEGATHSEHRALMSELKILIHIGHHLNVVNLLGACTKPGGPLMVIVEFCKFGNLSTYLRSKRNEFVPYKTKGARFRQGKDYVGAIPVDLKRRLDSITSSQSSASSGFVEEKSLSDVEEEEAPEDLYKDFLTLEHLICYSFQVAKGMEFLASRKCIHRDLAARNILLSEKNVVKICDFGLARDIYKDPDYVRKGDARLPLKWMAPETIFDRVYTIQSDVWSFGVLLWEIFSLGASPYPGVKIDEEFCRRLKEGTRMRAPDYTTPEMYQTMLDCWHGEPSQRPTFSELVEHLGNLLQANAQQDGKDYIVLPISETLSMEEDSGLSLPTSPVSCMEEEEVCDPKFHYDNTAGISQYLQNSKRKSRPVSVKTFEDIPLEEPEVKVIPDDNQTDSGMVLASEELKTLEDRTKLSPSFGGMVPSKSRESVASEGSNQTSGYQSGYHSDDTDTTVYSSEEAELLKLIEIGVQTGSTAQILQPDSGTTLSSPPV
A general note: Immunoblotting shows a protein as a band on a membrane.

Series [5] has as its system HT-29. Kind of series: Downregulation of MMP9 expression in human HT-29 cells after 24 hrs by immunoblot analysis. Type of series: functional, cell-based.
In another series the test system is SW480. Kind of series: Cytotoxicity against human SW480 cells assessed as reduction in cell growth after 72 hrs by MTT assay. Format: cell-based. Conditions: SW480, 72 h. A general note: Formazan colour is commonly taken as a measure of viable cells.
Series [6] relates to HUVEC. Kind of series: Inhibition of Akt/mTOR signalling in VEGF-induced HUVEC assessed as reduction in P70S6K phosphorylation at Thr389 residue pre-incubated for 1.5 hrs followed by VEGF stimulation and measured after 30 mins by Western blot analysis. The conditions noted are these: Homo sapiens. Format: cell-based. The essentials: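 HUVECs were starved overnight, pretreated 1.5 h with 1, 5, 10 or 20 μM, then stimulated with VEGF (50 ng/mL) for 30 min. Lysates were equalized by Bradford assay, about 20 μg protein was resolved on gradient SDS-PAGE and immunoblotted with phospho-specific antibodies. Detection by HRP secondary antibodies and ECL.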

Series [7] relates to HUVEC. Kind of series: Antimigratory activity in HUVEC assessed as reduction in VEGF-induced cell migration at 1 to 2.5 uM by wound healing assay. Conditions: Homo sapiens, TDE = time-dependent effect.
Series [8] has as its system HT-29. Kind of series: Antiangiogenic activity against human HT-29 cells xenografted in mouse assessed as reduction in mean vessel density in tumour at 40 mg/kg, po administered for 7 days measured at 20 days post-treatment. Format: functional, organism-based.
The subject of the next series is NCM460. Kind of series: Cytotoxicity against human NCM460 cells assessed as reduction in cell growth after 72 hrs by MTT assay. Format: cell-based. The conditions noted are these: NCM460, 72 h.
The test system of series [9] is HT-29. Kind of series: Induction of apoptosis in human HT-29 cells assessed as necrotic cells at 5 uM after 48 hrs by Annexin V-FITC/propidium iodide staining based flow cytometric analysis (reference value: 1.3%). Format: cell-based. The conditions noted are these: ht-29, 48 h.
The test system of another series is Mus musculus. Kind of series: Antiangiogenic activity in Matrigel plug angiogenic Balb/c mouse model assessed as impaired vascularization by measuring loss of red colour in VEGF-supplemented matrigel at 20 to 60 mg/kg, sc measured after 15 days. Type of series: functional, organism-based. The essentials:
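Balb/c nude mice (6–8 weeks), three groups, injected subcutaneously with 400 μL Matrigel alone or with VEGF (250 ng/mL) and/or compound; after 15 days plugs removed, weighed and photographed.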

Series [10] addresses Mitogen-activated protein kinase 1 (Homo sapiens) (UniProt P28482). Kind of series: Inhibition of ERK2 (unknown origin) at 10 uM using myelin basic protein as substrate in presence of [gamma-33P]-ATP by scintillation counting analysis relative to control. The essentials: (§1)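 Radiometric kinase panel run by a contract lab. Kinase (5–10 mU) in 25 mM Tris pH 7.5, 0.02 mM EGTA, 0.66 mg/mL myelin basic protein, magnesium acetate and [γ-33P]-ATP (about 500 cpm/pmol). Started with Mg-ATP mix, 40 min at room temperature, stopped with 3% phosphoric acid. Spotted on P30 filters, washed in 75 mM phosphoric acid and methanol, scintillation counted. Mean ± SD of three independent experiments.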

Series [11] concerns HT-29. Kind of series: Induction of apoptosis in human HT-29 cells assessed as early apoptotic cells at 1 uM after 24 hrs by Annexin V-FITC/propidium iodide staining based flow cytometric analysis (reference value: 1.9%). The conditions noted are these: ht-29, 24 h. Format: cell-based.
Series [12] concerns HUVEC. Kind of series: Induction of apoptosis in VEGF-stimulated HUVEC assessed as necrotic cells at 20 uM after 24 hrs by Annexin V-FITC/propidium iodide staining based flow cytometric analysis (reference value: 12.1%). Type of series: cell-based. Conditions: human. The gist of the method: (§2)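 HUVECs plated at 5×10^5 per well and treated 24 h with 1, 5, 10 or 20 μM. Detached and adherent cells were pooled, washed in ice-cold PBS and resuspended in fresh medium. 1×10^5 cells were stained with annexin-V-FITC in annexin-V buffer for 20 min in the dark, then PI (50 μg/mL) was added. Read-out by flow cytometry.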

The test system of series [13] is HT-29. Kind of series: Inhibition of Akt/mTOR signalling in human HT-29 cells assessed as reduction in AKT phosphorylation at Ser473 residue incubated for 24 hrs by immunoblot analysis. Format: cell-based. The gist of the method:
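HT29 cells were exposed to the indicated concentrations for 24 h. Cell lysates were then immunoblotted for the phosphorylated proteins.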

Series [14] deals with Mitogen-activated protein kinase 3 (Homo sapiens) (UniProt P27361). Kind of series: Inhibition of ERK1 (unknown origin) at 10 uM using myelin basic protein as substrate in presence of [gamma-33P]-ATP by scintillation counting analysis relative to control. The gist of the method:
as §1

Series [15] in a line: Induction of apoptosis in VEGF-stimulated HUVEC assessed as viable cells at 10 uM after 24 hrs by Annexin V-FITC/propidium iodide staining based flow cytometric analysis (reference value: 69.6%). Conditions: human, read-out: Activity. Type of series: cell-based. The essentials:
as §2

Series [16] deals with HUVEC. Kind of series: Antimigratory activity in HUVEC assessed as reduction in VEGF-induced cell migration measured after 6 to 24 hrs by wound healing assay. Type of series: functional, cell-based. Conditions: Homo sapiens. The essentials: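 Confluent HUVECs starved 12 h in M200 with 2% FBS, scratched with pipette tip; fresh M200 with 25 ng/mL VEGF plus vehicle, 2.5 μM sunitinib or compound (1, 2.5 μM); wound imaged at 0, 6, 12 and 24 h by inverted microscopy.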

Calls of active or inactive are those of the source. The calls are words filed in the database; no cut-off is given here.

Mitogen-activated protein kinase 1 (Homo sapiens), sequence (P28482 whole entry): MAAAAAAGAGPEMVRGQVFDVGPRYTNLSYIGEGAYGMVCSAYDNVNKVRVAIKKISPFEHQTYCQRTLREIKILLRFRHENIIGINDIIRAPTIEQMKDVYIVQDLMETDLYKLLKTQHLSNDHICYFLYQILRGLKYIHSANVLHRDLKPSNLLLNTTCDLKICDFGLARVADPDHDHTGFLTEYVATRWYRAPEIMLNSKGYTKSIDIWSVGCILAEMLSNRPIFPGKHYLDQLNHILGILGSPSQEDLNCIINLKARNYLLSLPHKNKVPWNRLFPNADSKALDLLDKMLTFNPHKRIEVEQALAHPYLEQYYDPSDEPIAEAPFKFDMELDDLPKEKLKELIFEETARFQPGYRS
Mitogen-activated protein kinase 3 (Homo sapiens), sequence (P27361 whole entry): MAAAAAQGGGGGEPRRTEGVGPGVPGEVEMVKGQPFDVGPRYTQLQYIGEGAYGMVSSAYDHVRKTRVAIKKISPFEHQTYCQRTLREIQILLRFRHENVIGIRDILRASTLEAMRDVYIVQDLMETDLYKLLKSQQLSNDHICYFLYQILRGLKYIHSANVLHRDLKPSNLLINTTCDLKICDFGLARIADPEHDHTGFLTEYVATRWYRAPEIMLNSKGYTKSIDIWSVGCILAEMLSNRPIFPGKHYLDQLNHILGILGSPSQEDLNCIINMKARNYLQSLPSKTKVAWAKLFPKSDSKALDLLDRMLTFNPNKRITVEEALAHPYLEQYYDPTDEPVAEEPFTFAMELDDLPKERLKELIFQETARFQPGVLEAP

In the case of `COc1ccc(NC(=O)c2cccc(/C=C3\CC(=O)N(c4ccc(C)cc4)C3=O)c2)cc1`, the viability at 48 h, 5 µM in [1] came out at 76.1%. The inhibition in series [2] is 50 to 70%; in series [4], “Dose-dependent effect”; with HT-29 [5] it was “Dose-dependent effect”; in the series with HUVEC [6], “Dose-dependent effect”; in the series with HUVEC [7], “Tde”; in series [10], 50 to 70%. Also, the inhibition result was “Dose-dependent effect” in the series on HT-29 [13], 50 to 70% in [14] and “Dose-dependent effect” in the series on HUVEC [16]. In addition, the inhibition at 10 µM in the series on HUVEC [3] worked out at 50%. In addition, the IC50 in the series on SW480 was 93 µM; in the series with NCM460 it was more than 100 µM. Besides, in the series with HT-29 [8], the inhibition entry was “Active”. In addition, the Activity in the series on HT-29 [9] came to 1.1%; in the series with HT-29 [11], 1.3%; in the series on HUVEC [12] it was 5.6%. The result in the series with Mus musculus was Active. For the same compound, the viability at 24 h, 10 µM in series [15] came out at 72%.
